Results as given in ChEMBL document CHEMBL1145777 (J Med Chem, 2003).

Experiments:
[1] = Binding affinity towards Opioid receptor delta 1 from guinea pig brain using [3H]naltrindole as radioligand
[2] = molecular target: T1, Kappa-type opioid receptor (Homo sapiens, UniProt P41145); assay: (§1) Incorporation of [35S]GTP-gamma-S, into CHO membranes expressing human Opioid receptor kappa 1; assay type: functional
[3] = molecular target: Mu-type opioid receptor (Cavia porcellus, UniProt P97266); assay: Binding affinity towards Opioid receptor mu 1 from guinea pig brain using [3H]DAMGO as radioligand
[4] = molecular target: T1, Kappa-type opioid receptor; assay: as §1; assay type: functional; remark: listed apart in the source
[5] = molecular target: Kappa-type opioid receptor (Cavia porcellus, UniProt P41144); assay: Binding affinity towards Opioid receptor kappa 1 from guinea pig brain using [3H]U-69593 as radioligand
Procedure, shortened: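 Uses 1 nM [3H]U69,593 with guinea pig brain membrane protein (500 µg), 12 concentrations, 50 mM Tris-HCl pH 7.5, 60 min at 25 °C. Nonspecific binding with 10 µM naloxone. Filters pre-soaked in 0.1% polyethylenimine; bound label counted.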

[6] = molecular target: Kappa-type opioid receptor (Cavia porcellus) (UniProt P41144); assay: Ratio of binding affinity of Opioid receptor kappa 1 to Opioid receptor mu 1 to Opioid receptor delta 1; kappa:mu:delta = 26:81:1
[7] = molecular target: Kappa-type opioid receptor (Cavia porcellus) (UniProt P41144); assay: Ratio of binding affinity of Opioid receptor kappa 1 to Opioid receptor mu 1 to Opioid receptor delta 1; kappa:mu:delta = 15:18:1
[8] = molecular target: Kappa-type opioid receptor (Cavia porcellus) (UniProt P41144); assay: Ratio of binding affinity of Opioid receptor kappa 1 to Opioid receptor mu 1 to Opioid receptor delta 1; kappa:mu:delta = 5:4:1
[9] = molecular target: T2, Mu-type opioid receptor (Homo sapiens, UniProt P35372); assay: Incorporation of [35S]- GTPgammaS into CHO membranes expressing human Opioid receptor mu 1
[10] = molecular target: T2, Mu-type opioid receptor; assay: Incorporation of [35S]GTP-gamma-S, into CHO membranes expressing human Opioid receptor mu 1; assay type: functional
[11] = molecular target: Kappa-type opioid receptor (Cavia porcellus) (UniProt P41144); assay: Ratio of binding affinity of Opioid receptor kappa 1 to Opioid receptor mu 1 to Opioid receptor delta 1; kappa:mu:delta = 16:14:1
[12] = molecular target: Kappa-type opioid receptor (Cavia porcellus) (UniProt P41144); assay: Ratio of binding affinity of Opioid receptor kappa 1 to Opioid receptor mu 1 to Opioid receptor delta 1; kappa:mu:delta = 28:12:1
[13] = molecular target: Kappa-type opioid receptor (Cavia porcellus) (UniProt P41144); assay: Ratio of binding affinity of Opioid receptor kappa 1 to Opioid receptor mu 1 to Opioid receptor delta 1; kappa:mu:delta = 10:9:1
[14] = molecular target: Kappa-type opioid receptor (Cavia porcellus) (UniProt P41144); assay: Ratio of binding affinity of Opioid receptor kappa 1 to Opioid receptor mu 1 to Opioid receptor delta 1; kappa:mu:delta = 29:18:1
[15] = molecular target: Kappa-type opioid receptor (Cavia porcellus) (UniProt P41144); assay: Ratio of binding affinity of Opioid receptor kappa 1 to Opioid receptor mu 1 to Opioid receptor delta 1; kappa:mu:delta = 150:7:1
[16] = molecular target: Kappa-type opioid receptor (Cavia porcellus) (UniProt P41144); assay: Ratio of binding affinity of Opioid receptor kappa 1 to Opioid receptor mu 1 to Opioid receptor delta 1; kappa:mu:delta = 12:38:1
[17] = molecular target: Kappa-type opioid receptor (Cavia porcellus) (UniProt P41144); assay: Ratio of binding affinity of Opioid receptor kappa 1 to Opioid receptor mu 1 to Opioid receptor delta 1; kappa:mu:delta = 11:7:1

T2 sequence (P35372 whole entry): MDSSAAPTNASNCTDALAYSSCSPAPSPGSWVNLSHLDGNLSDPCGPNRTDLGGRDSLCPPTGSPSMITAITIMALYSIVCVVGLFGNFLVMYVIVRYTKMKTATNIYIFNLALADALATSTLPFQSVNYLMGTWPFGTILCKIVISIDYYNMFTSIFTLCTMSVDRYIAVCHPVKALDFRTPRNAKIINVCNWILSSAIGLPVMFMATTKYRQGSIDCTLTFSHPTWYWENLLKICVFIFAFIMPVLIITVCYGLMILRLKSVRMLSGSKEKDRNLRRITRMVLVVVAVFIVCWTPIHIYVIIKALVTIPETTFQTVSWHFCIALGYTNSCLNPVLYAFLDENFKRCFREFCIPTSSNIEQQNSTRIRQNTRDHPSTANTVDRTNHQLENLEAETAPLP
Sequence of Mu-type opioid receptor (Cavia porcellus, UniProt P97266) (P97266 whole entry): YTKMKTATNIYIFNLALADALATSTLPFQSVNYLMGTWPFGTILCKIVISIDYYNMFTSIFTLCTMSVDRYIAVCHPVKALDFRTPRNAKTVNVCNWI
T1 sequence (P41145 whole entry): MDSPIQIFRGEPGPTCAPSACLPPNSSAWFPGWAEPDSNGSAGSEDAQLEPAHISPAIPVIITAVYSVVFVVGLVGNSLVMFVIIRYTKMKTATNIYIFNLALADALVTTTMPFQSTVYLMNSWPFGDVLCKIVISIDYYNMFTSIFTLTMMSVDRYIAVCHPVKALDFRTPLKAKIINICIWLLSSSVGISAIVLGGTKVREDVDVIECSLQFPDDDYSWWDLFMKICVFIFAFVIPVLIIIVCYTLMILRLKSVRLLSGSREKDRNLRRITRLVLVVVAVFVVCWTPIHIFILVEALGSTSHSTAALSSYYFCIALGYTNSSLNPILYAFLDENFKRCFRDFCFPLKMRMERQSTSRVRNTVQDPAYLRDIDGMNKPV
Sequence of Kappa-type opioid receptor (Cavia porcellus, UniProt P41144) (P41144 whole entry): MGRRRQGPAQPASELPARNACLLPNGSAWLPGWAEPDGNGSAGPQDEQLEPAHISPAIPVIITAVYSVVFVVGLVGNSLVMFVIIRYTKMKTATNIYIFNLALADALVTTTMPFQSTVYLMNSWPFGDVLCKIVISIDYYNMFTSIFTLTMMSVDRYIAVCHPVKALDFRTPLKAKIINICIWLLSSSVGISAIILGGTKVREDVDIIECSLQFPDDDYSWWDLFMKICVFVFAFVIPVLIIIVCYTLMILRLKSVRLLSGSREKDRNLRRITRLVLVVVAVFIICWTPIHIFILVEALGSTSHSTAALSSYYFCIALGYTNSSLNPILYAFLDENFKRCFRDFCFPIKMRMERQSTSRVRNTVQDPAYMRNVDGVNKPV
Sequence of Kappa-type opioid receptor (Cavia porcellus) (P41144 whole entry): as above

Question: For `CC(C)Nc1ccc2c(c1)[C@@]1(C)CCN(CC3CC3)C(C2)[C@@H]1C`, which Ki [1] is on record?
Answer: The Ki was 460 nM.

Question: Which Emax [2] does the source give for `C[C@H]1[C@H]2Cc3ccc(O)cc3[C@@]1(C)CCN2C[C@@H]1CCCO1` here?
Answer: The Emax was 70%.

Question: What about the Ki [3] of the same compound?
Answer: The Ki was 0.17 nM.

Question: What about the EC50 [4] of the same compound?
Answer: The EC50 was 4 nM.

Question: And the Ki [5]?
Answer: Its Ki is 0.073 nM.

Question: For `CC[C@@]12CCN(CC3CC3)C(C(=O)c3ccc(O)cc31)[C@@H]2C` (single isomer, unassigned; (+)) [ETHYLKETOCYCLAZOCINE], which Ki [3] is on record?
Answer: The Ki was 320 nM.

Question: With `C[C@H]1C2Cc3ccc(NCc4ccccc4)cc3[C@@]1(C)CCN2CC1CC1` (single isomer, unassigned; (-)) [listing 1 of 2 here] as the compound, how does the Ratio [6] read?
Answer: Its Ratio is 26.

Question: Which Ki [3] does the source give for `C[C@@H]1[C@@H]2Cc3ccc(N)cc3[C@]1(C)CCN2CC1CC1` here?
Answer: The Ki was 780 nM.

Question: What about the Ki [5] of the same compound?
Answer: Its Ki is 506 nM.

Question: For `C[C@H]1C2Cc3ccc(NCCc4ccccc4)cc3[C@@]1(C)CCN2CC1CC1`, which Ratio [7] is on record?
Answer: The Ratio was 15.

Question: And the Ki [1]?
Answer: Its Ki is 160 nM.

Question: What does the source list for `C[C@H]1C2Cc3ccc(N4CCOCC4)cc3[C@@]1(C)CCN2CC1CC1`?
Answer: Ratio [8]: 5; Ki [1]: 2800 nM

Question: For `C[C@H]1C2Cc3ccc(NCc4ccccc4)cc3[C@@]1(C)CCN2CC1CC1` (single isomer, unassigned; (-)) [listing 2 of 2 here], which Ki [1] is on record?
Answer: Its Ki is 54 nM.

Question: With `C[C@H]1[C@H]2Cc3ccc(O)cc3[C@]1(C)CCN2CC1CC1` (stereo in doubt) [CYCLAZOCINE] as the compound, how does the EC50 [4] read?
Answer: The EC50 was 1.6 nM.

Question: With `C[C@H]1C2Cc3cc4c(cc3[C@@]1(C)CCN2CC1CC1)[nH]c1ccccc14` as the compound, how does the Ki [5] read?
Answer: The Ki was 9.6 nM.

Question: Which EC50 [9] does the source give for `CC[C@@]12CCN(CC3CC3)C(C(=O)c3ccc(Nc4ccccc4)cc31)[C@@H]2C` here?
Answer: The EC50 was 22 nM.

Question: And the Emax [10]?
Answer: Its Emax is 70%.

Question: What about the Emax [2] of the same compound?
Answer: The Emax was 110%.

Question: What about the Ki [3] of the same compound?
Answer: The Ki was 10 nM.

Question: What about the EC50 [4] of the same compound?
Answer: Its EC50 is 5.9 nM.

Question: What about the Ki [5] of the same compound?
Answer: The Ki was 2.2 nM.

Question: Which Ki [1] does the source give for `CNc1ccc2c(c1)[C@@]1(C)CCN(CC3CC3)C(C2)[C@@H]1C` here?
Answer: The Ki was 470 nM.

Question: For `CC[C@@]12CCN(CC3CC3)C(C(=O)c3ccc(N)cc31)[C@@H]2C` (single isomer, unassigned; (-)), which EC50 [9] is on record?
Answer: The EC50 was 92 nM.

Question: What about the Ki [3] of the same compound?
Answer: Its Ki is 2.7 nM.

Question: What about the EC50 [4] of the same compound?
Answer: The EC50 was 2.8 nM.

Question: What about the Ki [5] of the same compound?
Answer: Its Ki is 1.1 nM.

Question: With `C[C@H]1C2Cc3ccc(Nc4ccc(C(F)(F)F)cc4)cc3[C@@]1(C)CCN2CC1CC1` as the compound, how does the Ki [3] read?
Answer: The Ki was 13 nM.

Question: And the Ratio [11]?
Answer: Its Ratio is 16.

Question: And the Ki [5]?
Answer: Its Ki is 11 nM.

Question: What does the source list for `C[C@H]1C2Cc3ccc(N4CCN(C)CC4)cc3[C@@]1(C)CCN2CC1CC1`?
Answer: Ratio [12]: 28; Ki [1]: 250 nM

Question: What does the source list for `C[C@H]1[C@H]2Cc3ccc(Nc4ccccc4)cc3[C@@]1(C)CCN2CC1CC1`?
Answer: EC50 [9]: 15 nM; EC50 [4]: 3.8 nM

Question: For `CC[C@@]12CCN(CC3CC3)C(C(=O)c3ccc(N)cc31)[C@@H]2C` (single isomer, unassigned; (+)), which Ki [3] is on record?
Answer: Its Ki is 17 nM.

Question: What about the Ki [5] of the same compound?
Answer: The Ki was 91 nM.

Question: Which Ki [3] does the source give for `C[C@H]1C2Cc3ccc(Nc4ccc(Cl)cc4)cc3[C@@]1(C)CCN2CC1CC1` here?
Answer: The Ki was 3 nM.

Question: And the Ratio [13]?
Answer: The Ratio was 10.

Question: What about the Ki [5] of the same compound?
Answer: Its Ki is 2.5 nM.

Question: For `COc1ccc(Nc2ccc3c(c2)[C@@]2(C)CCN(CC4CC4)C(C3)[C@@H]2C)cc1`, which Ki [3] is on record?
Answer: The Ki was 0.47 nM.

Question: And the Ratio [14]?
Answer: The Ratio was 29.

Question: And the Ki [5]?
Answer: Its Ki is 0.29 nM.

Question: For `C[C@H]1[C@H]2Cc3ccc(O)cc3[C@]1(C)CCN2CC1CC1` (stereo in doubt; (-)2) [CYCLAZOCINE], which EC50 [4] is on record?
Answer: The EC50 was 1.2 nM.

Question: Which Emax [10] does the source give for `CC[C@@]12CCN(CC3CC3)C(C(=O)c3ccc(N)cc31)[C@@H]2C` (stereo in doubt; 44) here?
Answer: Its Emax is 60%.

Question: What about the Emax [2] of the same compound?
Answer: Its Emax is 100%.

Question: And the Ratio [15]?
Answer: The Ratio was 150.

Question: What does the source list for `C[C@H]1C2Cc3ccc(N(C)C)cc3[C@@]1(C)CCN2CC1CC1` (single isomer, unassigned; (+))?
Answer: Ki [3]: 50000 nM; Ki [5]: 3000 nM

Question: For `C[C@H]1[C@H]2Cc3ccc(Nc4ccccc4)cc3[C@@]1(C)CCN2CC1CC1` (stereo in doubt; 10), which Ki [1] is on record?
Answer: Its Ki is 9.4 nM.

Question: For `C[C@H]1C2C(=O)c3ccc(O)cc3[C@@]1(C)CCN2CC1CC1`, which EC50 [9] is on record?
Answer: Its EC50 is 21 nM.

Question: What about the Emax [10] of the same compound?
Answer: The Emax was 40%.

Question: And the Emax [2]?
Answer: Its Emax is 80%.

Question: And the EC50 [4]?
Answer: Its EC50 is 3.3 nM.

Question: And the Ki [5]?
Answer: The Ki was 1 nM.

Question: For `C[C@H]1C2C(=O)c3ccc(N)cc3[C@@]1(C)CCN2CC1CC1`, which EC50 [9] is on record?
Answer: Its EC50 is 180 nM.

Question: And the Emax [10]?
Answer: The Emax was 80%.

Question: What about the Emax [2] of the same compound?
Answer: The Emax was 70%.

Question: And the Ki [3]?
Answer: The Ki was 3.6 nM.

Question: What about the EC50 [4] of the same compound?
Answer: Its EC50 is 9.7 nM.

Question: And the Ki [5]?
Answer: The Ki was 0.8 nM.

Question: For `C[C@H]1C2Cc3ccc(Nc4ccccn4)cc3[C@@]1(C)CCN2CC1CC1`, which Ki [3] is on record?
Answer: Its Ki is 4.2 nM.

Question: What about the Ki [5] of the same compound?
Answer: The Ki was 9.2 nM.

Question: Which Ratio [16] does the source give for `C[C@H]1C2Cc3ccc(NCc4ccccc4)cc3[C@@]1(C)CCN2CC1CC1` (stereo in doubt; 25) here?
Answer: The Ratio was 12.

Question: For `Cc1ccc(Nc2ccc3c(c2)[C@@]2(C)CCN(CC4CC4)C(C3)[C@@H]2C)cc1`, which Ki [3] is on record?
Answer: Its Ki is 0.91 nM.

Question: What about the Ratio [17] of the same compound?
Answer: Its Ratio is 11.

Question: And the Ki [5]?
Answer: Its Ki is 0.57 nM.
